According to ChEMBL document CHEMBL4373711, “Development of 3,5-Dinitrophenyl-Containing 1,2,4-Triazoles and Their Trifluoromethyl Analogues as Highly Efficient Antitubercular Agents Inhibiting Decaprenylphosphoryl-β-d-ribofuranose 2'-Oxidase” (J Med Chem, 2019):

Experiments:
[1] = test system: Mycobacterium tuberculosis; assay: Antimycobacterial activity against multi-drug resistant Mycobacterium tuberculosis Praha 4 after 14 days; conditions: Praha 4, 336 h
[2] = test system: Mycobacterium tuberculosis; assay: Antimycobacterial activity against multi-drug resistant Mycobacterium tuberculosis 8666/2010 after 21 days; format: functional; conditions: 8666/2010, 504 h
In short: (§1)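 M. tuberculosis strains (H37Rv and clinical MDR/XDR isolates) tested by microdilution in Šula's semisynthetic medium. Compounds were dissolved in DMSO and tested at 32 to 0.03 µM in twofold steps. Inoculum was a 1.0 McFarland suspension diluted 10-3. Plates were incubated at 37 °C and read at 14 and 21 days.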

[3] = test system: Mycobacterium tuberculosis; assay: microbe, parasite or virus in culture; conditions: 234/2005, 336 h
[4] = test system: Mycobacterium tuberculosis; assay: Antimycobacterial activity against multi-drug resistant Mycobacterium tuberculosis 7357/1998 after 14 days; format: functional; conditions: 7357/1998, 336 h; in short: as §1
[5] = test system: Mycobacterium tuberculosis; assay: Antimycobacterial activity against multi-drug resistant Mycobacterium tuberculosis 8666/2010 after 14 days; format: functional; conditions: for MIC99: 8666/2010, 336 h; in short: as §1
[6] = test system: Mycobacterium tuberculosis; assay: Antimycobacterial activity against multi-drug resistant Mycobacterium tuberculosis 9449/2007 after 21 days; format: functional; conditions: for MIC99: 9449/2007, 504 h; in short: as §1
[7] = test system: Mycobacterium tuberculosis; assay: Antimycobacterial activity against multi-drug resistant Mycobacterium tuberculosis 234/2005 after 21 days; format: functional; conditions: 234/2005, 504 h; in short: as §1
[8] = test system: Mycobacterium tuberculosis; assay: Antimycobacterial activity against multi-drug resistant Mycobacterium tuberculosis Praha 1 after 14 days; format: functional; conditions: for MIC99: Praha 1, 336 h; in short: as §1
[9] = test system: Mycobacterium tuberculosis; assay: Antimycobacterial activity against multi-drug resistant Mycobacterium tuberculosis Praha 4 after 21 days; format: functional; conditions: Praha 4, 504 h; in short: as §1
[10] = test system: Mycobacterium tuberculosis; assay: Antimycobacterial activity against multi-drug resistant Mycobacterium tuberculosis 9449/2007 after 14 days; format: functional; conditions: 9449/2007, 336 h; in short: as §1
[11] = test system: Mycobacterium tuberculosis; assay: Antimycobacterial activity against multi-drug resistant Mycobacterium tuberculosis Praha 1 after 21 days; format: functional; conditions: Praha 1, 504 h; in short: as §1
[12] = test system: Mycobacterium tuberculosis; assay: Antimycobacterial activity against multi-drug resistant Mycobacterium tuberculosis 7357/1998 after 21 days; format: functional; conditions: for MIC99: 7357/1998, 504 h; in short: as §1

O=[N+]([O-])c1cc(-c2nnc(SCc3ccccc3)n2Cc2ccccc2)cc([N+](=O)[O-])c1
0.03 µM: MIC99 [1] | MIC99 [2] | MIC99 [3] | MIC99 [4] | MIC99 [5] | MIC99 [6] | MIC99 [7] | MIC99 [8] | MIC99 [9] | MIC99 [10] | MIC99 [11] | MIC99 [12]

CN[C@@H]1[C@H](O[C@H]2[C@H](O[C@H]3[C@H](O)[C@@H](O)[C@H](N=C(N)N)[C@@H](O)[C@@H]3N=C(N)N)O[C@@H](C)[C@]2(O)C=O)O[C@@H](CO)[C@H](O)[C@H]1O [STREPTOMYCIN]
> 32 µM: MIC99 [1] | MIC99 [5] | MIC99 [6] | MIC99 [12]

O=[N+]([O-])c1cc(CSc2nnc(-c3ccccc3)n2Cc2ccccc2)cc([N+](=O)[O-])c1
4 µM: MIC99 [2] | MIC99 [3] | MIC99 [4] | MIC99 [6] | MIC99 [7] | MIC99 [9] | MIC99 [10] | MIC99 [11]
2 µM: MIC99 [1] | MIC99 [5] | MIC99 [8] | MIC99 [12]

CC1COc2c(N3CCN(C)CC3)c(F)cc3c(=O)c(C(=O)O)cn1c23 (stereo not drawn) [OFLOXACIN]
> 16 µM: MIC99 [1]

O=[N+]([O-])c1cc(-c2nnc(SCc3ccc(Br)cc3)n2Cc2ccccc2)cc([N+](=O)[O-])c1
0.25 µM: MIC99 [2] | MIC99 [4] | MIC99 [5] | MIC99 [7] | MIC99 [9] | MIC99 [10] | MIC99 [11]
0.125 µM: MIC99 [1] | MIC99 [3] | MIC99 [6] | MIC99 [8] | MIC99 [12]

CCCSc1nnc(-c2cc([N+](=O)[O-])cc([N+](=O)[O-])c2)n1Cc1ccccc1
0.125 µM: MIC99 [1] | MIC99 [2] | MIC99 [4] | MIC99 [7] | MIC99 [8] | MIC99 [9] | MIC99 [10] | MIC99 [11]
0.06 µM: MIC99 [3] | MIC99 [5] | MIC99 [6] | MIC99 [12]

CCCCCCCCSc1nnc(-c2cc([N+](=O)[O-])cc([N+](=O)[O-])c2)n1Cc1ccccc1
0.25 µM: MIC99 [2] | MIC99 [4] | MIC99 [7] | MIC99 [9] | MIC99 [10] | MIC99 [11]
0.125 µM: MIC99 [1] | MIC99 [3] | MIC99 [5] | MIC99 [6] | MIC99 [8] | MIC99 [12]

CCCCCCn1c(SCc2cc([N+](=O)[O-])cc([N+](=O)[O-])c2)nnc1-c1ccccc1
4 µM: MIC99 [9]
2 µM: MIC99 [1] | MIC99 [2] | MIC99 [3] | MIC99 [4] | MIC99 [7] | MIC99 [10] | MIC99 [11]
1 µM: MIC99 [5] | MIC99 [6] | MIC99 [8] | MIC99 [12]

COc1ccc(Cn2c(SCc3cc([N+](=O)[O-])cc([N+](=O)[O-])c3)nnc2-c2ccccc2)cc1
4 µM: MIC99 [7] | MIC99 [9] | MIC99 [10] | MIC99 [11]
2 µM: MIC99 [1] | MIC99 [2] | MIC99 [3] | MIC99 [4] | MIC99 [5] | MIC99 [6] | MIC99 [8] | MIC99 [12]

COc1ccc(CSc2nnc(-c3cc([N+](=O)[O-])cc([N+](=O)[O-])c3)n2Cc2ccccc2)cc1
0.03 µM: MIC99 [1] | MIC99 [2] | MIC99 [3] | MIC99 [4] | MIC99 [5] | MIC99 [6] | MIC99 [7] | MIC99 [8] | MIC99 [9] | MIC99 [10] | MIC99 [11] | MIC99 [12]

O=[N+]([O-])c1cc(-c2nnc(SCc3ccc(Cl)c(Cl)c3)n2Cc2ccccc2)cc(C(F)(F)F)c1
2 µM: MIC99 [1] | MIC99 [2] | MIC99 [3] | MIC99 [4] | MIC99 [5] | MIC99 [6] | MIC99 [7] | MIC99 [8] | MIC99 [9] | MIC99 [10] | MIC99 [11] | MIC99 [12]

Cn1c(SCc2ccc(Cl)c(Cl)c2)nnc1-c1cc([N+](=O)[O-])cc([N+](=O)[O-])c1
0.06 µM: MIC99 [1] | MIC99 [2] | MIC99 [3] | MIC99 [4] | MIC99 [5] | MIC99 [6] | MIC99 [7] | MIC99 [8] | MIC99 [9] | MIC99 [10] | MIC99 [11] | MIC99 [12]

O=[N+]([O-])c1cc(-c2nnc(SCc3ccc(Cl)cc3)n2Cc2ccccc2)cc([N+](=O)[O-])c1
0.125 µM: MIC99 [1] | MIC99 [3] | MIC99 [5] | MIC99 [6] | MIC99 [8] | MIC99 [12]
0.25 µM: MIC99 [2] | MIC99 [4] | MIC99 [7] | MIC99 [9] | MIC99 [10] | MIC99 [11]

O=[N+]([O-])c1cc(CSc2nnc(C3CCCCC3)n2Cc2ccccc2)cc(C(F)(F)F)c1
16 µM: MIC99 [1] | MIC99 [2] | MIC99 [3] | MIC99 [4] | MIC99 [5] | MIC99 [6] | MIC99 [7] | MIC99 [8] | MIC99 [9] | MIC99 [10] | MIC99 [11] | MIC99 [12]

CCn1c(SCc2ccccc2)nnc1-c1cc([N+](=O)[O-])cc([N+](=O)[O-])c1
0.03 µM: MIC99 [1] | MIC99 [2] | MIC99 [3] | MIC99 [4] | MIC99 [5] | MIC99 [6] | MIC99 [7] | MIC99 [8] | MIC99 [9] | MIC99 [10] | MIC99 [11] | MIC99 [12]

GENTAMICIN
2 µM: MIC>99 [5]
1 µM: MIC>99 [6] | MIC>99 [8] | MIC>99 [12]

Cn1c(SCc2ccccc2)nnc1-c1cc([N+](=O)[O-])cc([N+](=O)[O-])c1
0.03 µM: MIC99 [1] | MIC99 [2] | MIC99 [3] | MIC99 [4] | MIC99 [5] | MIC99 [6] | MIC99 [7] | MIC99 [8] | MIC99 [9] | MIC99 [10] | MIC99 [11] | MIC99 [12]

CO[C@H]1/C=C/O[C@@]2(C)Oc3c(C)c(O)c4c(O)c(c(/C=N/N5CCN(C)CC5)c(O)c4c3C2=O)NC(=O)/C(C)=C\C=C\[C@H](C)[C@H](O)[C@@H](C)[C@@H](O)[C@@H](C)[C@H](OC(C)=O)[C@@H]1C [RIFAMPIN]
> 8 µM: MIC99 [1] | MIC99 [3] | MIC99 [5] | MIC99 [6] | MIC99 [8] | MIC99 [12]
